Measured values: ChEMBL document CHEMBL3352255, “Tailor-made fluorescent trilobolide to study its biological relevance” (J Med Chem, 2014)
pIC50: −log10 of the molar value. Activity calls are given as the source filed them. The calls are words filed in the database; no cut-off is given here.

Assays:
[1] = Cytotoxicity against human MIAPaCa2 cells after 48 hrs by WST-1 assay; format: functional, cell-based; conditions: MIA PaCa-2, 48 h
Procedure, shortened: (§1)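 Dark cytotoxicity (no light exposure) by WST-1 tetrazolium-to-formazan conversion reflecting metabolic activity; compounds tested at concentrations up to 50 μM for 24, 48 or 72 h; IC50 taken as concentration giving 50% inhibition of cell viability.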

MCF7 [2] = test: Cytotoxicity against human MCF7 cells after 72 hrs by WST-1 assay; format: functional, cell-based; conditions: MCF7, 72 h; procedure, shortened: as §1
LNCaP = test: Cytotoxicity against human LNCAP cells after 72 hrs by WST-1 assay; format: functional, cell-based; procedure, shortened: as §1
U2OS = test: Cellular uptake in human U2OS cells at 1 uM after 40 mins to 24 hrs by fluorescence microscopy; format: ADME, cell-based
Procedure, shortened: (§2)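 Uptake into living cells was followed by fluorescence microscopy at 10, 20 and 40 min and at 1, 3, 5 and 24 h. Green-emitting Bodipy conjugates were given at 1 μM. A Bodipy dye-only stain served as control for dye-driven localisation.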

[3] = Cellular uptake in Endoplasmic reticulum of human U2OS cells at 1 uM after 1 hr by fluorescence microscopy; format: ADME, cell-based
Procedure, shortened: (§3)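 Live-cell fluorescence microscopy of cells exposed to Bodipy-labelled conjugates at 1 μM for 1 h. ER was co-stained with ER-Tracker Blue-White DPX (100 nM, 20 min) to check colocalisation. A Bodipy dye-only stain served as control.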

[4] = Cellular uptake in HEK293T cells at 1 uM after 40 mins to 24 hrs by fluorescence microscopy; format: ADME, cell-based; conditions: human, hek-293t; procedure, shortened: as §2
HeLa [5] = test: Cellular uptake in human HeLa cells at 1 uM after 20 mins by fluorescence microscopy; format: ADME, cell-based; procedure, shortened: as §2
MCF7 [6] = test: Cellular uptake in human MCF7 cells at 1 uM after 20 mins by fluorescence microscopy; format: ADME, cell-based; conditions: mcf7, 20 min; procedure, shortened: as §2
A549 [7] = test: Cellular uptake in human A549 cells at 1 uM after 40 mins to 24 hrs by fluorescence microscopy; format: ADME, cell-based; conditions: a549, 1 µM; procedure, shortened: as §2
Rattus norvegicus [8] = species: Rattus norvegicus; test: Induction of LPS-induced NO production in rat peritoneal cells at 40 uM after 24 hrs using DAR-2 probe by fluorescence assay; format: functional, cell-based
Procedure, shortened: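 Rat peritoneal cells were treated with conjugates at 0.01–100.0 μM for 24 h. NO production was compared with untreated cells. LPS (100 pg·mL−1) and trilobolide (0.1 μM) were included as references. Data are mean ± SEM of three independent experiments, n = 6.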

[9] = Cytotoxicity against human MIAPaCa2 cells after 72 hrs by WST-1 assay; format: functional, cell-based; conditions: MIA PaCa-2, 72 h; procedure, shortened: as §1
HT-29 = test: Cytotoxicity against human HT-29 cells after 24 hrs by WST-1 assay; format: functional, cell-based; conditions: HT-29, 24 h; procedure, shortened: as §1
C2C12 [10] = test: Cytotoxicity against mouse C2C12 cells after 48 hrs by WST-1 assay; format: functional, cell-based; conditions: C2C12, 48 h; procedure, shortened: as §1
[11] = Cellular uptake in Endoplasmic reticulum of human HeLa cells at 1 uM after 1 hr by fluorescence microscopy; format: ADME, cell-based; procedure, shortened: as §3
C2C12 [12] = test: Cellular uptake in mouse C2C12 cells at 1 uM after 40 mins to 24 hrs by fluorescence microscopy; format: ADME, cell-based; conditions: c2c12, 1 µM; procedure, shortened: as §2
[13] = Cellular uptake in HEK293T cells at 1 uM after 20 mins by fluorescence microscopy; format: ADME, cell-based; conditions: human, hek-293t; procedure, shortened: as §2
A549 [14] = test: Cellular uptake in human A549 cells at 1 uM after 20 mins by fluorescence microscopy; format: ADME, cell-based; conditions: a549, 20 min; procedure, shortened: as §2
HeLa [15] = test: Cellular uptake in human HeLa cells at 1 uM after 40 mins to 24 hrs by fluorescence microscopy; format: ADME, cell-based; procedure, shortened: as §2
[16] = Cytotoxicity against rat peritoneal cells assessed as reduction in cell viability at 40 uM after 24 hrs by WST-1 assay
Rattus norvegicus [17] = species: Rattus norvegicus; test: Induction of TNFalpha production in rat peritoneal cells at 10 uM after 24 hrs using by ELISA; format: functional, cell-based
Procedure, shortened: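 Rat peritoneal cells exposed to compounds at 10 μM for 24 h; secreted TNF-α quantified by ELISA; LPS (1000 pg·mL−1) and parent trilobolide (1 μM) as positive controls; mean ± SEM of two independent experiments, n = 4, compared with untreated cells.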

Row | Structure (SMILES) | pIC50 [1] | pIC50 (MCF7 [2]) | pIC50 (LNCaP) | Drug uptake (U2OS) | Drug uptake [3] | Drug uptake [4] | Drug uptake (HeLa [5]) | Drug uptake (MCF7 [6]) | Drug uptake (A549 [7]) | Activity (Rattus norvegicus [8]) | pIC50 [9] | pIC50 (HT-29) | pIC50 (C2C12 [10]) | Drug uptake [11] | Drug uptake (C2C12 [12]) | Drug uptake [13] | Drug uptake (A549 [14]) | Drug uptake (HeLa [15]) | Activity [16] | Activity (Rattus norvegicus [17])
1 | C/C=C(/C)C(=O)O[C@@H]1C[C@H]2C(=C1C)[C@@H]1OC(=O)[C@@](C)(O)[C@@]1(O)[C@@H](OC(=O)CCCCn1cc(COc3ccc(C4=C5C=CC=[N+]5[B-](F)(F)n5cccc54)cc3)nn1)C[C@]2(C)OC(C)=O | 4.36 | 4.97 | < 4.30 | Not Active | Active | Active | Active | Active | Active | Active | 4.42 | < 4.30 | 5.12 | Active | Active | Active | Active | Active |  | 
2 | C/C=C(/C)C(=O)O[C@@H]1C[C@H]2C(=C1C)[C@@H]1OC(=O)[C@@](C)(O)[C@@]1(O)[C@@H](OC(=O)CCOCCOCCOCCOCCn1cc(COc3ccc(C4=C5C=CC=[N+]5[B-](F)(F)n5cccc54)cc3)nn1)C[C@]2(C)OC(C)=O | 5.00 | 5.22 | 4.69 | Not Active | Active |  | Active | Active |  | Active | 5.19 | < 4.30 | 5.19 | Active |  | Active | Active |  | Non-toxic | Active
